Data set [1] concerns the target T1, Polyunsaturated fatty acid 5-lipoxygenase (Homo sapiens, UniProt P09917).
T1 sequence (P09917 whole entry): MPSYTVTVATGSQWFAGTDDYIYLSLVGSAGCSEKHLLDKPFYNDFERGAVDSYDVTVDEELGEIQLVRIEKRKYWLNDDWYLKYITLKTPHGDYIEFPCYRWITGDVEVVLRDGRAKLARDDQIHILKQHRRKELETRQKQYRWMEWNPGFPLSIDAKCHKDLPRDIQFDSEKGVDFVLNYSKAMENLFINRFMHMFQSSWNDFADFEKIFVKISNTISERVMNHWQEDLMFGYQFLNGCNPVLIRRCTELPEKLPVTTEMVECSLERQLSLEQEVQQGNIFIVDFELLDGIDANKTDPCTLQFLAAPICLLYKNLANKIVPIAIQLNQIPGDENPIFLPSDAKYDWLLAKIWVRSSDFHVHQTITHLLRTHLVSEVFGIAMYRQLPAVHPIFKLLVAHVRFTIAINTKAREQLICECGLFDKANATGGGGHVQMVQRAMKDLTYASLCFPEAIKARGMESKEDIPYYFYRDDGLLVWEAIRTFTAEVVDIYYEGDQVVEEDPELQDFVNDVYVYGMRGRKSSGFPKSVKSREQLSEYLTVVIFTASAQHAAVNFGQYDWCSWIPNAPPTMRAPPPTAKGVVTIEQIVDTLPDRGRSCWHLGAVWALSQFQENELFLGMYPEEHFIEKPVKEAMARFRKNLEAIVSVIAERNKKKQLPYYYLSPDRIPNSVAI
Briefly: Inhibition of 5-LOX (unknown origin) by ELISA. In a few lines:
(§1)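 Assays used enzyme immobilized in ELISA plates, with activity read by ELISA. IC50 values are given in µM.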
Background: In an ELISA, binding on a coated surface is turned into a signal by an enzyme label.

Data set [2] is described as follows: Cytotoxicity against COX-2 positive human HCA-7 cells transfected with CD44v6shRNA assessed as growth inhibition after 48 hrs by MTT assay. In kind it is functional, cell-based. The note with it: HCA-7, 48 h.
The nature of data set [3]: Downregulation of hyaluronan-induced CD44v6 protein expression in human HCA-7 cells transfected with Has2cDNA at 5 uM after 24 hrs by Western blotting analysis. It counts as functional, cell-based. Summed up:
(§2)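 HCA7 cells were transiently transfected with Has2 cDNA, grown 72 h, then treated for 24 h. Western blots were probed for CD44v6, COX-1, COX-2 and 5-LOX, with longer exposures used to show COX-2 and 5-LOX. The same blot was reprobed for β-tubulin as a loading control.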
On the technique in general: A western blot detects proteins with antibodies after separation by electrophoresis.

A short description of data set [4]: Cytotoxicity against COX-2, LOX, CD44v6-deficient HIEC6 cells assessed as growth inhibition after 24 hrs by MTT assay. In kind it is cell-based. As to conditions: human, hiec6, 24 h. Summed up:
(§3)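 HCA7 and HIEC6 cells were exposed to a range of test concentrations for 24 h. Cytotoxicity was read by MTT assay and expressed as percent growth inhibition, with untreated cells set to 0% inhibition.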
On the technique in general: Tetrazolium assays rely on reduction of a dye to a coloured formazan, in cell work by metabolically active cells.

Data set [5] concerns HCA-7. Description: Inhibition of hyaluronan-induced CD44v6 in human HCA-7 cells transfected with Has2cDNA assessed as downregulation of COX-1 protein expression at 5 uM after 24 hrs by Western blotting analysis. It counts as cell-based. In a few lines: as §2
For data set [6], the system named is HT-29. Briefly: Downregulation of hyaluronan-induced CD44v6 m-RNA expression in human HT-29 cells transfected with Has2cDNA and CD44v6shRNA at 5 uM after 24 hrs by qRT-PCR analysis. In kind it is functional, cell-based. Summed up:
(§4)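 HT29 cells were transiently transfected with Has2 cDNA alone, or with Has2 cDNA followed by CD44v6 shRNA. They were grown 72 h, then treated for 24 h. CD44v6 mRNA was quantified by qRT-PCR in three independent experiments, each with triplicate samples.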

The test system of data set [7] is HCA-7. Briefly: Cytotoxicity against human HCA-7 cells expressing COX-2, 5-LOX, CD44v6 assessed as growth inhibition after 24 hrs by MTT assay. In kind it is functional, cell-based. Summed up: as §3
Data set [8] can be described thus: Cytotoxicity against COX-2 positive mouse APC10.1 cells transfected with CD44v6shRNA overexpressing HAS-2 assessed as growth inhibition after 48 hrs by MTT assay. In kind it is functional, cell-based.
The subject of data set [9] is HT-29. Briefly: Cytotoxicity against COX-2 positive human HT-29 cells transfected with CD44v6shRNA assessed as growth inhibition after 48 hrs by MTT assay. In kind it is functional, cell-based. As to conditions: HT-29, 48 h.
For a further data set, the system named is SW480. Description: Cytotoxicity against COX-2 negative human SW480 cells assessed as growth inhibition by CellTiter-96 AQueous assay. It counts as functional, cell-based.
Data set [10] can be described thus: Ratio of IC50 for COX-2 positive mouse APC10.1 cells overexpressing HAS-2 to IC50 for COX-2 positive mouse APC10.1 cells transfected with CD44v6shRNA overexpressing HAS-2. It counts as functional.
For data set [11], the system named is HCA-7. Briefly: Inhibition of hyaluronan-induced CD44v6 in human HCA-7 cells transfected with Has2cDNA assessed as downregulation of COX-2 protein expression at 5 uM after 24 hrs by Western blotting analysis. In kind it is cell-based. Summed up: as §2
For data set [12], the target named is T2, Prostaglandin G/H synthase 2 (Homo sapiens, UniProt P35354).
T2 sequence (P35354 whole entry): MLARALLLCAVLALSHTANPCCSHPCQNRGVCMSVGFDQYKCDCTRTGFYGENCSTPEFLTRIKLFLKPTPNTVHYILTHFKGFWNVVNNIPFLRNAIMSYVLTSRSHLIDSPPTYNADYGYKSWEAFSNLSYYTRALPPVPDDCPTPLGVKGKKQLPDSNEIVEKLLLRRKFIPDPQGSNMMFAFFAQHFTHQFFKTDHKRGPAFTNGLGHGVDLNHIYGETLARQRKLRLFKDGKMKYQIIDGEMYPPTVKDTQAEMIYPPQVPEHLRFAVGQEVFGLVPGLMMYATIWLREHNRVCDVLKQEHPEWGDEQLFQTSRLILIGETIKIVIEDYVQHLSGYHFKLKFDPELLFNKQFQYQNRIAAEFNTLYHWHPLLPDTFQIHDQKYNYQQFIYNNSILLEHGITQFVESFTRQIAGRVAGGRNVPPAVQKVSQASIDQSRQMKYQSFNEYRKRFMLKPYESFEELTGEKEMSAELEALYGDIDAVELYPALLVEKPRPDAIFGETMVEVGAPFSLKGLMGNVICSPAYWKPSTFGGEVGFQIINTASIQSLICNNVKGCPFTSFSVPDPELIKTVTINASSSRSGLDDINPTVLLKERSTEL
Briefly: Inhibition of COX-2 (unknown origin) by ELISA.

A short description of data set [13]: Ratio of IC50 for COX-2 positive human HCA-7 cells to IC50 for COX-2 positive human HCA-7 cells transfected with CD44v6shRNA. It counts as functional.
Data set [14] deals with HT-29. Briefly: Ratio of IC50 for COX-2 positive human HT-29 cells to IC50 for COX-2 positive human HT-29 cells transfected with CD44v6shRNA. It counts as functional.
Data set [15] is described as follows: Cytotoxicity against COX-2 positive mouse APC10.1 cells overexpressing HAS-2 assessed as growth inhibition by CellTiter-96 AQueous assay. It counts as functional, cell-based.
In data set [16] the test system is HCA-7. Briefly: Inhibition of hyaluronan-induced CD44v6 in human HCA-7 cells transfected with Has2cDNA assessed as downregulation of 5-LOX protein expression at 5 uM after 24 hrs by Western blotting analysis. It counts as cell-based. In a few lines:
as §2

Data set [17] has as its system HT-29. Briefly: Downregulation of hyaluronan-induced CD44v6 m-RNA expression in human HT-29 cells transfected with Has2cDNA at 5 uM after 24 hrs by qRT-PCR analysis. In kind it is functional, cell-based. In a few lines: as §4
Data set [18] deals with T3, Prostaglandin G/H synthase 1 (Ovis aries, UniProt P05979).
T3 sequence (P05979 whole entry): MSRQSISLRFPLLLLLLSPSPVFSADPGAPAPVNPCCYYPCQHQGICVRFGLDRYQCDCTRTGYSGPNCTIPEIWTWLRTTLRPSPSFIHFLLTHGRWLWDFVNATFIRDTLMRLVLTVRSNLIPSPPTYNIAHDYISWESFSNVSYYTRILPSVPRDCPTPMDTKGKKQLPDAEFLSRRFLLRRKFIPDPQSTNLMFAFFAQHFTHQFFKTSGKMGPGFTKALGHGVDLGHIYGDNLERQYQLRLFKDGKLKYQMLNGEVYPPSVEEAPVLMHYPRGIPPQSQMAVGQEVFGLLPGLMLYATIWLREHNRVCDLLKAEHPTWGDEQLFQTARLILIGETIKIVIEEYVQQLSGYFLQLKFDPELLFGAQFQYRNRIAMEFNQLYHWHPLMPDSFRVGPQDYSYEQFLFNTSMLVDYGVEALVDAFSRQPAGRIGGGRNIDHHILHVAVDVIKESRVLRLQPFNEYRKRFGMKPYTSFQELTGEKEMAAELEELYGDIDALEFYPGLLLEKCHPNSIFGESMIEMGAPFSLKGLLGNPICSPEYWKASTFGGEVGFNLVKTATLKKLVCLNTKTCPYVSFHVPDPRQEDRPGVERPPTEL
Briefly: Inhibition of ram seminal vesicle COX-1 assessed as conversion of arachidonic acid to PGH2. Summed up: as §1

Data set [19] deals with HT-29. Description: Cytotoxicity against COX-2 positive human HT-29 cells assessed as growth inhibition by CellTiter-96 AQueous assay. It counts as functional, cell-based.
Data set [20] is described as follows: Cytotoxicity against COX-2 positive human HCA-7 cells assessed as growth inhibition by CellTiter-96 AQueous assay. It counts as functional, cell-based.

Each structure is given as a SMILES string. Calls of active or inactive are those of the source. No cut-off for these calls is given here.

For orientation: IC50 means the concentration needed to halve the response being measured. `CC(C)(C)c1cc(/C=N/NC(=O)c2ccccc2O)c(O)c(C(C)(C)C)c1`: the half-inhibitory concentration (IC50) in data set [1] is 8 µM; in data set [2] it was 0.078 µM; in data set [8] it was 0.15 µM; in the data set with HT-29 [9] it was 0.09 µM; in the data set with SW480 it was 15.5 µM; in [12], 5.13 µM. For the same compound, the half-inhibitory concentration (IC50) in [15] was 5.6 µM; in data set [18] it was 44.6 µM; in the data set on HT-29 [19], 1.8 µM; in [20], 1.6 µM. The outcome (in [3]; with HCA-7 [5]; in the data set on HT-29 [6]; in the data set with HCA-7 [11]; in the data set with HCA-7 [16]; in the data set on HT-29 [17]) was Active. Moreover, in [4], the Activity result was “Non-toxic”. Further, the “growth inhibition (GI)” value in the data set on HCA-7 [7] was “Active”. The “Ratio IC50” value was determined as 37.3 in data set [10], 21 in [13] and 20 in the data set with HT-29 [14].

Values taken from ChEMBL document CHEMBL3098067, “Novel di-tertiary-butyl phenylhydrazones as dual cyclooxygenase-2/5-lipoxygenase inhibitors: synthesis, COX/LOX inhibition, molecular modeling, and insights into their cytotoxicities” (Bioorg Med Chem Lett, 2014).
